Assay outcomes as filed in PubChem.
Shown are actives, neighbours in structure and some others; about 2.6% of the full set was active somewhere.
AHR act = AHR activators, primary screen, cell-based, luminescence, luciferase reporter, human; activation, % at 5 µM; AID 2796, 2010; 2.5% of 320,000 active; AHR-responsive luciferase reporter cells; in the data active means activation above about 47%;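 further: 0% = vehicle wells and 100% = reference agonist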
procasp7 counter = procaspase-7 activators, primary screen, counter-screen for procaspase-3 activator project, biochemical, absorbance, HTS, human; Caspase-7 (Homo sapiens), P55210; recombinant procaspase-7, Ac-DEVD-pNA absorbance 405 nm; D23A/D198A/D206A triple mutant, cannot self-cleave; scale: DMSO 0, 5 µM enzyme 100; activation, % at 8.5 µM; 0.093% of 330,000 active; AID 463210, 2010;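 active means percent activation above the screen-wide mean plus 3 SD, cut at about 25% in these data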
Target sequence (P55210 whole entry D23A/D198A/D206A): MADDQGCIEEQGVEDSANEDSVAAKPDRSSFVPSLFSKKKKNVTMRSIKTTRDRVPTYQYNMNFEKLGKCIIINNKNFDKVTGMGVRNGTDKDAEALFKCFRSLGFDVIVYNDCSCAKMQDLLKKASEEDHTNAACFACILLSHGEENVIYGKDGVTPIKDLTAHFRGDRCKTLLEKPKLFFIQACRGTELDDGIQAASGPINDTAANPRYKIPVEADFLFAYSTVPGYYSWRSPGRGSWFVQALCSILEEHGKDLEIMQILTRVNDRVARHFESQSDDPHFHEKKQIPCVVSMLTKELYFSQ
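Replicates: singlicate. Assay system: Procaspase-7 triple mutant (PC-7 D3A). Signal: 405 nm absorbance of p-nitroaniline. Times: 1 h preincubation, 2 h reaction. Buffer or medium: Zinc-free HEPES pH 7.4 with 300 mM NaCl, 0.01% Triton X-100. Also added: DEVD-pNA substrate. Benchmarks: DMSO wells as 0%, DMSO with 5 µM added PC-7 as 100%.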
PolyA inh = polyadenylation inhibitors in yeast reporter cells, primary screen, luminescence, S. cerevisiae; S. cerevisiae SKY197-pL101 polyadenylation reporter, beta-gal luminescence; efflux-impaired pdr1/pdr3 knockout yeast; score 100 = 6 SD above DMSO; activity score, % at 12 µM; 0.02% of 300,000 active;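 active means lowest replicate activity score at least 50, where 100 means six control SD above control mean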;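 further: yeast exposed to compound for 9 h at 30 °C; higher score means more reporter readthrough which indicates perturbed polyadenylation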
proCasp3 act = activators of human procaspase-3 D3A mutant, primary screen, biochemical, absorbance, PC-3 D3A mutant, single concentration. Caspase-3 (Homo sapiens), P42574. recombinant procaspase-3 D3A, Ac-DEVD-pNA absorbance 405 nm. activation, % at 8.5 µM. 0.11% of 330,000 active. AID 463141, 2010;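 active means activation above the mean of all tested compounds plus 3 SD, cut at about 21% in these data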;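 further: 0% = DMSO alone and 100% = DMSO wells spiked with extra 5 µM PC-3 D3A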
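Technique: 405 nm absorbance of p-nitroaniline, reads at 0 and 120 min; Test system: Procaspase-3 D3A mutant; Incubation: 1 h enzyme-compound preincubation, then 2 h substrate reaction, 25 °C; Repeats: singlicate, each compound tested once; Benchmarks: low control DMSO wells, high control DMSO plus 5 µM PC-3 D3A.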
* hit, by the source's call; ? = inconclusive; . = not tested or not shown.

SMILES	AHR act	procasp7 counter	PolyA inh	proCasp3 act
CCc1nnc(NC(=O)CSc2ccc(-c3nc4ccc(C)cc4[nH]3)cn2)s1	66*	13	9	-1
Cn1c(=N)n(CC(=O)c2ccc(F)cc2)c2ccccc21	65*	-8	12	0
CC(C)c1ccc(NC(=O)Cn2nnc(C(=O)NCc3ccco3)c2N)cc1	0	-3	2	-5
C#Cc1ccc([C@H]2C=C(C(=O)OCC=C)O[C@@H](OCCCCO)C2)cc1	49*	-5	6	5
CN1CCN(C(=O)c2ccccc2NC(=O)c2sc3ccccc3c2Cl)CC1	8	-2	9	0
COc1ccc(OC)c(Nc2nc(-c3cccs3)cs2)c1	48*	1	-8	-1
Cc1ccc(C(=O)NCC(=O)N2CCCN(C)CC2)cc1C	0	13	.	9
CCOc1ccc(C2c3[nH]c4ccccc4c3CCN2C(=O)Cn2cncn2)cc1 (stereo not given)	68*	-7	-6	-4
CC1CCCC(NC(=O)c2ccc3c(c2)NC(=O)CS3)C1C (stereo not given)	2	-3	17	-7
C=CCc1cccc(CNc2ccc(S(=O)(=O)Nc3nccnc3OC)cc2)c1O	2	-1	9	3
CN(CC(=O)Nc1ccc(F)cc1)C(=O)CNC(=O)C1CCCCC1	-1	6	.	3
CS(=O)(=O)N(CC(=O)Nc1ccc2c(c1)OCO2)Cc1ccc(Cl)cc1	65*	-8	19	1
Cc1cc(NC(=O)C(C)Sc2nc(-c3ccccc3)cc(=O)[nH]2)no1 (stereo not given)	2	0	17	-3
CC(=O)Nc1ccc(NC(=O)CC2Nc3cccc4cccc(c34)NC2=O)cc1 (stereo not given)	24	-4	14	-3
Cc1ccc2cc3c(nc2c1)N(c1ccccc1)CC3	66*	11	-19	4
Cc1cccnc1NC(=O)Nc1ccc(F)cc1	26	3	8	-4
COc1ccc2sc(-c3ccccc3OC)c(C#Cc3cncn3C)c2c1	48*	5	.	2
Cc1cc(C)nc(NC(=O)c2ccc(C)c([N+](=O)[O-])c2)n1	72*	-1	-2	-5
CCn1c(-c2ccccc2O)n[nH]c1=S	-1	0	-5	-5
O=C(O)CC/C(=N\Nc1ccc(Cl)cc1)c1cccs1	61*	6	9	-5
C/C(=C\C(=O)c1ccc(C)o1)Nc1ccc2c(c1)OCO2	14	-34	-13	-27
Nc1c(C(=O)Nc2ccc(Br)cc2)sc2nc(-c3ccco3)ccc12	60*	-25	3	-14
Cc1nn(-c2nc3ccccc3s2)c(N)c1-c1ccccc1	42	5	-18	-4
O=C(CSc1nc2ccccc2s1)NCCOc1ccccc1	36	7	-9	0
Nc1nc2c(s1)CCc1ccccc1-2	13	-20	-5	-16
SMILES	AHR act	procasp7 counter	PolyA inh	proCasp3 act
COC(=O)c1c(C)noc1-c1ccc(Cl)cc1	-3	-10	-6	-4
Cc1ccc(/C=C/c2ccc3cccc(O)c3n2)s1	36	1	-20	-7
CCOc1ccccc1C(=O)Nc1ccc2c(c1)C(=O)NC2=O	47*	3	34	5
N/C(=N\OC(=O)c1ccccc1Cl)c1ccccn1	52*	8	-7	18
O=S(=O)(c1ccc(Br)s1)N1CCN(CCOc2ccccc2)CC1	0	-3	.	5
Cn1c2ccccc2c2ncn(CCCN3CCOCC3)c(=O)c21	50*	12	3	-1
Cc1cccc(Nc2nc(-c3sc(C)nc3C)cs2)c1	70*	-5	-6	5
CNC(=O)c1ccsc1NC(=O)c1ccccc1	49*	1	21	0
Cc1ccc(NS(=O)(=O)c2cc(NC(=O)c3ccc4c(c3)NC(=O)CS4)ccc2Cl)c(C)c1	54*	0	?	-5
O=C(Nc1ccccc1)c1ncoc1-c1ccc(Cl)cc1	57*	4	6	7
